# According to ChEMBL document CHEMBL1153936, “Synthesis and pharmacological evaluation of (2-oxaadamant-1-yl)amines” (Bioorg Med Chem, 2009):
# Active and inactive are the calls of the source. No cut-off for these calls is given here.
# Tests used:
# [1] = Antagonist activity against glutamate receptor in rat cerebellar granule neurons assessed as inhibition of glutamate-induced increase in intracellular calcium level by Fura-2 AM dye based fluorimetry; assay type: functional, cell-based
# Method in brief: (§1)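 Primary cerebellar granule neurons were grown on poly-L-lysine-coated glass coverslips and used after 7–14 days in vitro. Cells were loaded with 6 μM Fura-2 AM for 45 min. Fluorometry was done in Locke-Hepes buffer at 37 °C with mild agitation, recorded over 1200 s. Cells were stimulated with NMDA or glutamate at 100 μM plus 10 μM glycine. Test compound was then added at cumulative rising concentrations. IC50 came from variable-slope nonlinear regression of % inhibition. Values are means ± SEM, n ≥ 3 separate experiments on three culture batches.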
# [2] = target: Glutamate NMDA receptor; experiment: Antagonist activity against NMDA receptor in rat cerebellar granule neurons assessed as inhibition of NMDA -induced increase in intracellular calcium level by Fura-2 AM dye based fluorimetry; assay type: functional, cell-based; method in brief: as §1
# [3] = system: Trypanosoma brucei; experiment: Antitrypanosomal activity against Trypanosoma brucei 427 assessed as parasite growth inhibition up to 5 mg/mL after 48 hrs; assay type: functional, organism-based
# [4] = system: Human alphaherpesvirus 1; experiment: Antiviral activity against HSV1 assessed as inhibition of viral replication; assay type: functional, organism-based
# Method in brief: (§2)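 Cell-culture virus replication assays. Inhibition of viral replication and compound cytotoxicity were scored by microscopic examination, then confirmed by a colorimetric MTS cell viability assay.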
# [5] = system: Human alphaherpesvirus 2; experiment: Antiviral activity against HSV2 assessed as inhibition of viral replication; assay type: functional, organism-based; method in brief: as §2
# [6] = system: Vaccinia virus; experiment: Antiviral activity against Vaccinia virus assessed as inhibition of viral replication; assay type: functional, organism-based; settings: Orthopoxvirus vaccinia
# Method in brief: (§3)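 Cell-culture virus replication assay. Inhibition of virus-induced effects and compound cytotoxicity were scored by microscopic examination and confirmed by colorimetric MTS cell-viability readout.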
# [7] = system: Feline coronavirus; experiment: Antiviral activity against Feline coronavirus assessed as inhibition of viral replication; assay type: functional, organism-based; method in brief: as §2
# [8] = system: Human respirovirus 3; experiment: Antiviral activity against parainfluenza virus 3 assessed as inhibition of viral replication; assay type: functional, organism-based; method in brief: as §2
# [9] = system: Respiratory syncytial virus; experiment: Antiviral activity against Respiratory syncytial virus assessed as inhibition of viral replication; assay type: functional, organism-based; method in brief: as §2
# [10] = system: Vesicular stomatitis virus; experiment: Antiviral activity against Vesicular stomatitis virus assessed as inhibition of viral replication; assay type: functional, organism-based; method in brief: as §3
# [11] = system: Sindbis virus; experiment: Antiviral activity against Sindbis virus assessed as inhibition of viral replication; assay type: functional, organism-based; method in brief: as §2
# [12] = system: Punta Toro virus; experiment: Antiviral activity against Punta Toro virus assessed as inhibition of viral replication; assay type: functional, organism-based; method in brief: as §2
# [13] = system: Coxsackievirus B4; experiment: Antiviral activity against Coxsackievirus B4 assessed as inhibition of viral replication; assay type: functional, organism-based; method in brief: as §2
# [14] = system: Mammalian orthoreovirus 1; experiment: Antiviral activity against Reovirus 1 assessed as inhibition of viral replication; assay type: functional, organism-based; method in brief: as §2
# [15] = system: Influenza A virus; experiment: Antiviral activity against Influenza A virus (A/Puerto Rico/8/34(H1N1)) assessed as inhibition of viral replication; assay type: functional, organism-based; settings: A/Puerto Rico/8/1934(H1N1); method in brief: as §3
# [16] = system: Influenza A virus H3N2; experiment: Antiviral activity against Influenza A virus (A/Hong Kong/7/1987(H3N2)) assessed as inhibition of viral replication; assay type: functional, organism-based; method in brief: as §3
# [17] = system: Influenza B virus; experiment: Antiviral activity against Influenza B virus (B/Hong Kong/05/1972) assessed as inhibition of viral replication; assay type: functional, organism-based; method in brief: as §3
# [18] = system: Trypanosoma brucei; experiment: Antitrypanosomal activity against Trypanosoma brucei 427 assessed as parasite growth inhibition after 48 hrs; assay type: functional, organism-based; settings: Trypanosoma brucei, 427, 48 h
smiles,measurement,setting,value
CCC12CC3CC(C1)CC(N(C)Cc1ccccc1)(C3)O2,IC50,[1],> 500 µM
same,IC50,[2],> 200 µM
c1ccc(CCNC23CC4CC(CC(C4)O2)C3)cc1,IC50,[1],> 500 µM
same,IC50,[2],> 200 µM
same,Activity,[3],inactive
CN(Cc1ccccc1)C12CC3CC(CC(C3)O1)C2,IC50,[1],> 500 µM
same,IC50,[2],> 200 µM
same,Activity,[3],inactive
CC12CC3CC(C1)CC(NN)(C3)O2,IC50,[1],> 500 µM
same,IC50,[2],> 200 µM
NC12CC3CC(CC(C3)O1)C2,IC50,[1],> 500 µM
same,IC50,[2],> 200 µM
same,Activity,[4],inactive
same,Activity,[5],inactive
same,Activity,[6],inactive
same,Activity,[7],inactive
same,Activity,[8],inactive
same,Activity,[9],inactive
same,Activity,[10],inactive
same,Activity,[11],inactive
same,Activity,[12],inactive
same,Activity,[13],inactive
same,Activity,[14],inactive
same,Activity,[15],inactive
same,Activity,[16],inactive
same,Activity,[17],inactive
same,Activity,[3],inactive
CCC12CC3CC(C1)CC(NC)(C3)O2,IC50,[1],108 µM
same,IC50,[2],32 µM
same,Activity,[4],inactive
same,Activity,[5],inactive
same,Activity,[6],inactive
same,Activity,[7],inactive
same,Activity,[8],inactive
same,Activity,[9],inactive
same,Activity,[10],inactive
same,Activity,[11],inactive
same,Activity,[12],inactive
same,Activity,[13],inactive
same,Activity,[14],inactive
same,Activity,[15],inactive
same,Activity,[16],inactive
same,Activity,[17],inactive
CC(N)C12CC3CC(CC(C3)C1)C2 (configuration not stated) [RIMANTADINE],IC90,[18],14 µM
c1ccc(CN(Cc2ccccc2)C23CC4CC(CC(C4)O2)C3)cc1,IC50,[1],> 500 µM
same,IC50,[2],> 200 µM
same,Activity,[3],inactive
CCC12CC3CC(C1)CC(NN)(C3)O2,IC50,[1],> 500 µM
CCN(CC)C12CC3CC(CC(CC)(C3)O1)C2,IC50,[1],22 µM
same,IC50,[2],14 µM
c1ccc(CNC23CC4CC(CC(C4)O2)C3)cc1,IC50,[1],> 500 µM
same,IC50,[2],> 200 µM
same,Activity,[4],inactive
same,Activity,[5],inactive
same,Activity,[6],inactive
same,Activity,[7],inactive
same,Activity,[8],inactive
same,Activity,[9],inactive
same,Activity,[10],inactive
same,Activity,[11],inactive
same,Activity,[12],inactive
same,Activity,[13],inactive
same,Activity,[14],inactive
same,Activity,[15],inactive
same,Activity,[16],inactive
same,Activity,[17],inactive
same,Activity,[3],inactive
